Assay [1] addresses T1, Toll-like receptor 9 (Mus musculus) (UniProt Q9EQU3).
T1 sequence (whole entry): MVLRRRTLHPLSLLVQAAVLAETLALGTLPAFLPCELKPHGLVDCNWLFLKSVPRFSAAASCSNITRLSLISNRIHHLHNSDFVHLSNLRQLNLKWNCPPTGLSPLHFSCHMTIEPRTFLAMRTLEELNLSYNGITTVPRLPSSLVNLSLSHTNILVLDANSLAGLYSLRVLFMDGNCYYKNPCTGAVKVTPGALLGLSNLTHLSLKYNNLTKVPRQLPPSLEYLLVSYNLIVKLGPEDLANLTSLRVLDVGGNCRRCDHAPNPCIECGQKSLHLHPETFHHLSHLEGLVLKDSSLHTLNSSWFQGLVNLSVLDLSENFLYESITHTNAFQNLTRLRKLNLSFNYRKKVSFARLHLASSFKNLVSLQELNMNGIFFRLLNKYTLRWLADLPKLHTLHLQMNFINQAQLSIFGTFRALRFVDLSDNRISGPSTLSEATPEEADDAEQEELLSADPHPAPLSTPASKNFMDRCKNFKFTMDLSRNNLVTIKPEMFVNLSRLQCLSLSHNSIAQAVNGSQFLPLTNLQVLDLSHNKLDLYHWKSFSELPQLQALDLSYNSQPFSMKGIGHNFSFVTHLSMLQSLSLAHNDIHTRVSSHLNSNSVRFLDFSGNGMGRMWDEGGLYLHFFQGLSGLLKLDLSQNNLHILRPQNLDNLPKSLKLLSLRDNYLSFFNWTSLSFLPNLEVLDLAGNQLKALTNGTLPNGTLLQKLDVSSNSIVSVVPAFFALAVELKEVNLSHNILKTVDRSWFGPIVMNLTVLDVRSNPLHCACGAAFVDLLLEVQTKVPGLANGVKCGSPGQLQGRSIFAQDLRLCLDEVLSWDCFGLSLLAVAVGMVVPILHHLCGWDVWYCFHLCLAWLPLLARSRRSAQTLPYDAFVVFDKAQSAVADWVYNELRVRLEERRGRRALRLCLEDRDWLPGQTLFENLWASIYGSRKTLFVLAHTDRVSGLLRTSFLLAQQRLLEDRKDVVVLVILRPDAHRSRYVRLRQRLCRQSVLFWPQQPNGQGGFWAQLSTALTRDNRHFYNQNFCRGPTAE
Description: Agonist activity at mouse TLR9 expressed in HEK293 cells assessed as activation of NF-kappaB at 10 ug/mL by SEAP reporter gene assay. It is filed as functional, cell-based. In outline: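 HEK293 cells stably expressing mouse TLR9 were transiently transfected with a SEAP reporter for 6 h. Compounds were added at 10 µg/mL for 18 h. SEAP was read with Quanti-Blue substrate and expressed as fold change in NF-κB activity.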

In assay [2] the target is T1, Toll-like receptor 9 (Mus musculus). Description: Antagonist activity at mouse TLR9 expressed in HEK293 cells assessed as inhibition of 5'-CTATCTGACGTTCTCTGT-3'-induced NF-kappaB activation by SEAP reporter gene assay. The format is functional, cell-based. A digest of the protocol:
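Mouse TLR9-HEK293 cells were transfected with a SEAP reporter for 6 h. They were then stimulated for 18 h with agonist (0.25 or 0.5 µg/mL) plus increasing antagonist concentrations or set agonist:antagonist ratios. Quanti-Blue read-out, reported as % NF-κB activity with agonist alone as 100%.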
Background: A reporter such as luciferase makes a cellular process visible.

The test system of assay [3] is Mus musculus. Description: Induction of IL6 secretion in C57BL/6 mouse at 20 mg/kg, sc. The format is functional, organism-based. Details: dose 20 mg/kg. A digest of the protocol: (§1)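 Female C57BL/6 mice, 6–8 weeks old (n=3), were injected sc with single compounds at 0.25 or 20 mg/kg. Serum was collected by retro-orbital bleed 2 h later and cytokines were measured by Luminex mouse 20-plex assay.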

For assay [4], the system named is Mus musculus. The experiment in a line: Induction of cytokine MIG secretion in C57BL/6 mouse at 20 mg/kg, sc. The format is functional, organism-based. Also on record: dose 20 mg/kg. In outline: as §1
The subject of assay [5] is Mus musculus. The experiment in a line: Induction of cytokine MCP1 secretion in C57BL/6 mouse at 20 mg/kg, sc. It is filed as functional, organism-based. Details: dose 20 mg/kg. A digest of the protocol:
as §1

The test system of assay [6] is Mus musculus. The experiment in a line: Induction of cytokine KC secretion in C57BL/6 mouse at 20 mg/kg, sc. It is filed as functional, organism-based. Also on record: dose 20 mg/kg. A digest of the protocol: as §1
The subject of assay [7] is Mus musculus. Description: Induction of IP10 secretion in C57BL/6 mouse at 20 mg/kg, sc. It is filed as functional, organism-based. Details: dose 20 mg/kg. A digest of the protocol:
as §1

Assay [8] concerns Mus musculus. Description: Induction of IL10 secretion in C57BL/6 mouse at 20 mg/kg, sc. The format is functional, organism-based. Details: dose 20 mg/kg. A digest of the protocol:
as §1

Assay [9] has as its system Mus musculus. Description: Induction of IL12 secretion in C57BL/6 mouse at 20 mg/kg, sc. The format is functional, organism-based. Also on record: dose 20 mg/kg. In outline: as §1
The species named for assay [10] is Mus musculus. Description: Inhibition of 5'-TCTGACRTTCT-X-TCTTRCAGTCT-3'-induced IL12 production in C57BL/6 mouse measured after 2 hrs of induction by ELISA. The format is functional, organism-based. In outline: (§2)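 C57BL/6 mice (n=3) were given TLR9 agonist 0.25 mg/kg sc in the left flank and various antagonist doses sc in the right flank at the same time. Serum IL-12 was measured by sandwich ELISA 2 h after agonist.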

Assay [11] is filed under the species Mus musculus. The experiment in a line: Inhibition of 5'-TCTGACRTTCT-X-TCTTRCAGTCT-3'-induced IL12 production in C57BL/6 mouse at 1:4 agonist to drug ratio by ELISA. The format is functional, organism-based. A digest of the protocol: as §2
On the technique in general: In an ELISA, binding on a coated surface is turned into a signal by an enzyme label.

Assay [12] deals with Mus musculus. The experiment in a line: Inhibition of 5'-TCTGACRTTCT-X-TCTTRCAGTCT-3'-induced IL12 production in C57BL/6 mouse treated 6 hrs of induction and measured after 2 hrs at 2 mg/kg, sc. It is filed as functional. To be noted: C57BL/6, sc, route subcutaneous. A digest of the protocol:
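Mice received antagonist sc at a low or high dose, then TLR9 agonist sc 6 h later. Serum IL-12 was determined 2 h after agonist administration.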

The test system of assay [13] is Mus musculus. The experiment in a line: Inhibition of 5-TCTGACRTTCT-X-TCTTRCAGTCT-3-induced IL12 production in C57BL/6 mouse treated 6 hrs of induction and measured after 2 hrs at 20 mg/kg, sc. It is filed as functional. To be noted: C57BL/6, sc, route subcutaneous.
The subject of assay [14] is Mus musculus. The experiment in a line: Inhibition of 5-TCTGACRTTCT-X-TCTTRCAGTCT-3-induced IL12 production in C57BL/6 mouse at 20 mg/kg, sc up to 168 hrs. Also on record: dose 20 mg/kg. The format is functional, organism-based. In outline:
(§3)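 Female C57BL/6 mice, 6-8 weeks, n = 3, given antagonist 20 mg/kg sc. TLR9 agonist at 0.25 mg/kg sc at various intervals afterward; blood taken 2 h after agonist and serum IL-12 measured by sandwich ELISA. Representative of more than six independent experiments.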

The test system of assay [15] is Mus musculus. The experiment in a line: Inhibition of 5-TCTGACRTTCT-X-TCTTRCAGTCT-3-induced IL12 production in C57BL/6 mouse at 20 mg/kg, sc up to 120 hrs. The format is functional. To be noted: C57BL/6, sc, route subcutaneous. In outline:
as §3

For one compound, Activity and inhibition in vivo results are on record in ChEMBL document CHEMBL1140884, “Oligodeoxyribonucleotide-based antagonists for Toll-like receptors 7 and 9” (2009).

Calls of active or inactive are those of the source. The calls are words filed in the database; no cut-off is given here.

In general, inhibition in vivo refers to how much of the control response was suppressed. Lower therefore signals a response near the control. As for `CO[C@@H]1[C@H](OP(=O)(S)OC[C@H]2O[C@@H](n3ccc(N)nc3=O)C[C@@H]2OP(=O)(S)OC[C@H]2O[C@@H](n3cnc4c(=O)[nH]c(N)nc43)C[C@@H]2OP(=O)(S)OC[C@H]2O[C@@H](n3cc(C)c(=O)[nH]c3=O)C[C@@H]2OP(=O)(S)OC[C@H]2O[C@@H](n3cc(C)c(=O)[nH]c3=O)C[C@@H]2OP(=O)(S)OC[C@H]2O[C@@H](n3ccc(N)nc3=O)C[C@@H]2OP(=O)(S)OC[C@H]2O[C@@H](n3cc(C)c(=O)[nH]c3=O)C[C@@H]2OP(=O)(S)OC[C@H]2O[C@@H](n3ccc(N)nc3=O)C[C@@H]2OP(=O)(S)OC[C@H]2O[C@@H](n3cc(C)c(=O)[nH]c3=O)C[C@@H]2OP(=O)(S)OC[C@H]2O[C@@H](n3cnc4c(=O)[nH]c(N)nc43)C[C@@H]2OP(=O)(S)OC[C@H]2O[C@@H](n3cc(C)c(=O)[nH]c3=O)C[C@@H]2O)[C@@H](COP(=O)(S)O[C@H]2[C@@H](OC)[C@H](n3cnc4c(=O)[nH]c(N)nc43)O[C@@H]2COP(=O)(S)O[C@H]2C[C@H](n3cc(C)c(=O)[nH]c3=O)O[C@@H]2COP(=O)(S)O[C@H]2C[C@H](n3ccc(N)nc3=O)O[C@@H]2COP(=O)(S)O[C@H]2C[C@H](n3cc(C)c(=O)[nH]c3=O)O[C@@H]2COP(=O)(S)O[C@H]2C[C@H](n3cnc4c(N)ncnc43)O[C@@H]2COP(=O)(S)O[C@H]2C[C@H](n3cc(C)c(=O)[nH]c3=O)O[C@@H]2COP(=O)(S)O[C@@H]2C[C@@H](n3ccc(N)nc3=O)O[C@H]2CO)O[C@H]1n1cnc2c(N)ncnc21` (stereo not given in full), the outcome in assay [1], in assay [3], in [4], in [5], in assay [6] and in assay [7] was inactive. Further, the result in [8] and in [9] was inactive. The Activity result in assay [2] and in assay [10] was “Dose-dependent effect” throughout. Also, the outcome in assay [11] and in assay [14] was Active. This compound also displayed an inhibition in vivo at 2 mg/kg in [12] of 50%. The inhibition in vivo at 20 mg/kg is 90% in assay [13] and 50% in assay [15].
